Activity calls are given as the source filed them. No cut-off for these calls is given here.
Columns and labels:
Assay type in all cases: cell-based
[1] = target: Tubulin alpha-4A chain (Homo sapiens) (UniProt P68366); experiment: Binding affinity to TUBA4A in human NCI-H23 cells at 1 uM by mass spectrometry based pull down assay
[2] = target: Clustered mitochondria protein homolog (Homo sapiens) (UniProt O75153); experiment: Binding affinity to CLUH in human NCI-H23 cells at 1 uM by mass spectrometry based pull down assay
[3] = target: Carbonyl reductase [NADPH] 1 (Homo sapiens) (UniProt P16152); experiment: Binding affinity to CBR1 in human NCI-H23 cells at 1 uM by mass spectrometry based pull down assay
[4] = target: Trifunctional enzyme subunit alpha, mitochondrial (Homo sapiens) (UniProt P40939); experiment: Binding affinity to HADHA in human NCI-H23 cells at 1 uM by mass spectrometry based pull down assay
[5] = target: T1, Serine/threonine-protein kinase 4 (Homo sapiens) (UniProt Q13043); experiment: Binding affinity to STK4 in human NCI-H23 cells at 1 uM by mass spectrometry based pull down assay
T1 sequence (whole entry): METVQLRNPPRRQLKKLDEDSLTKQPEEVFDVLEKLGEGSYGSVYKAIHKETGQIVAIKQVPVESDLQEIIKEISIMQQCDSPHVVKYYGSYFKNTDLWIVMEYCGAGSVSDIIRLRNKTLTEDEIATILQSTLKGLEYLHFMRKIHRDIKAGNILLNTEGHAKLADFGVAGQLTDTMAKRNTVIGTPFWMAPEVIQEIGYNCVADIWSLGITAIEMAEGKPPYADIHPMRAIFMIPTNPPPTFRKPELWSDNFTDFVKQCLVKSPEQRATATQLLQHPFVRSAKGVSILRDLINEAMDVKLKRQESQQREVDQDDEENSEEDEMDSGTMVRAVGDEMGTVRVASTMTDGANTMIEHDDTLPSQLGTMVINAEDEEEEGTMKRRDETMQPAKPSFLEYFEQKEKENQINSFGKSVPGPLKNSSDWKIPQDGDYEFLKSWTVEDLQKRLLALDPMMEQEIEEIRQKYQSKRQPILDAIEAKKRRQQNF

[6] = target: LIM domain kinase 1 (Homo sapiens) (UniProt P53667); experiment: Binding affinity to LIMK1 in human NCI-H358 cells at 1 uM by mass spectrometry based pull down assay
[7] = target: General vesicular transport factor p115 (Homo sapiens) (UniProt O60763); experiment: Binding affinity to USO1 in human NCI-H358 cells at 1 uM by mass spectrometry based pull down assay
[8] = target: Lysophosphatidylcholine acyltransferase 1 (Homo sapiens) (UniProt Q8NF37); experiment: Binding affinity to LPCAT1 in human NCI-H358 cells at 1 uM by mass spectrometry based pull down assay
[9] = target: T2, 80S Ribosome (Homo sapiens) (UniProt P08865+P42677+P62753+P15880+P23396+P61247+P62701+P22090+P46782+P62081+P62241+P46781+P46783+P62280+P25398+P62277+P62263+P62841+P62244+P62249+P08708+P62269+P39019+P60866+P63220+P62266+P62847+P62851+P62854+P62979+P62857+P62273+P62861+P39023+P36578+P46777+Q02878+P18124+P62424+P62917+P32969+P27635+P62906+P62913+P30050+P26373+P40429+P50914+P61313+P18621+Q07020+Q02543+P84098+P46778+P35268+P62829+P62750+P83731+P61254+P61353+P46776+P46779+P47914+P62888+P62899+P62910+P49207+P42766+P18077+Q9Y3U8+P83881+P61927+P61513+P63173+P62891+P62945+P05388+P05386); experiment: Binding affinity to RPS26 in human NCI-H358 cells at 1 uM by mass spectrometry based pull down assay
NCI-H23 = experiment: Binding affinity to PSMA1 in human NCI-H23 cells at 1 uM by mass spectrometry based pull down assay
[10] = target: T2, 80S Ribosome (Homo sapiens); experiment: Binding affinity to RPS11 in human NCI-H23 cells at 1 uM by mass spectrometry based pull down assay
[11] = target: E3 ubiquitin-protein ligase UBR4 (Homo sapiens) (UniProt Q5T4S7); experiment: Binding affinity to UBR4 in human NCI-H23 cells at 1 uM by mass spectrometry based pull down assay
[12] = target: Fructose-2,6-bisphosphatase TIGAR (Homo sapiens) (UniProt Q9NQ88); experiment: Binding affinity to TIGAR in human NCI-H23 cells at 1 uM by mass spectrometry based pull down assay
[13] = target: Long-chain-fatty-acid--CoA ligase 1 (Homo sapiens) (UniProt P33121); experiment: Binding affinity to ACSL1 in human NCI-H358 cells at 1 uM by mass spectrometry based pull down assay
Summary of the method: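 NCI-H23 or NCI-H358 cells were grown and lysed. Lysates were incubated overnight at 4 °C with 1 μM biotinylated covalent probe or DMSO, then pulled down on streptavidin beads. Proteins were run on polyacrylamide gels and stained with Coomassie. Bands were excised, digested and identified by mass spectrometry.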

[14] = target: YTH domain-containing family protein 2 (Homo sapiens) (UniProt Q9Y5A9); experiment: Binding affinity to YTHDF2 in human NCI-H358 cells at 1 uM by mass spectrometry based pull down assay
[15] = target: Phosphoglycerate kinase 1 (Homo sapiens) (UniProt P00558); experiment: Binding affinity to PGK1 in human NCI-H358 cells at 1 uM by mass spectrometry based pull down assay
[16] = target: Kinesin-1 heavy chain (Homo sapiens) (UniProt P33176); experiment: Binding affinity to KIF5B in human NCI-H23 cells at 1 uM by mass spectrometry based pull down assay
[17] = target: ADP-ribosylation factor-like protein 2 (Homo sapiens) (UniProt P36404); experiment: Binding affinity to ARL2 in human NCI-H358 cells at 1 uM by mass spectrometry based pull down assay
[18] = target: Bifunctional glutamate/proline--tRNA ligase (Homo sapiens) (UniProt P07814); experiment: Binding affinity to EPRS in human NCI-H358 cells at 1 uM by mass spectrometry based pull down assay
Plastin-2 (Homo sapiens) = Plastin-2 (Homo sapiens) (UniProt P13796); experiment: Binding affinity to LCP1 in human NCI-H358 cells at 1 uM by mass spectrometry based pull down assay
[19] = target: Tropomyosin alpha-3 chain (Homo sapiens) (UniProt P06753); experiment: Binding affinity to TPM3 in human NCI-H23 cells at 1 uM by mass spectrometry based pull down assay

Sequence of Trifunctional enzyme subunit alpha, mitochondrial (Homo sapiens) (P40939 whole entry): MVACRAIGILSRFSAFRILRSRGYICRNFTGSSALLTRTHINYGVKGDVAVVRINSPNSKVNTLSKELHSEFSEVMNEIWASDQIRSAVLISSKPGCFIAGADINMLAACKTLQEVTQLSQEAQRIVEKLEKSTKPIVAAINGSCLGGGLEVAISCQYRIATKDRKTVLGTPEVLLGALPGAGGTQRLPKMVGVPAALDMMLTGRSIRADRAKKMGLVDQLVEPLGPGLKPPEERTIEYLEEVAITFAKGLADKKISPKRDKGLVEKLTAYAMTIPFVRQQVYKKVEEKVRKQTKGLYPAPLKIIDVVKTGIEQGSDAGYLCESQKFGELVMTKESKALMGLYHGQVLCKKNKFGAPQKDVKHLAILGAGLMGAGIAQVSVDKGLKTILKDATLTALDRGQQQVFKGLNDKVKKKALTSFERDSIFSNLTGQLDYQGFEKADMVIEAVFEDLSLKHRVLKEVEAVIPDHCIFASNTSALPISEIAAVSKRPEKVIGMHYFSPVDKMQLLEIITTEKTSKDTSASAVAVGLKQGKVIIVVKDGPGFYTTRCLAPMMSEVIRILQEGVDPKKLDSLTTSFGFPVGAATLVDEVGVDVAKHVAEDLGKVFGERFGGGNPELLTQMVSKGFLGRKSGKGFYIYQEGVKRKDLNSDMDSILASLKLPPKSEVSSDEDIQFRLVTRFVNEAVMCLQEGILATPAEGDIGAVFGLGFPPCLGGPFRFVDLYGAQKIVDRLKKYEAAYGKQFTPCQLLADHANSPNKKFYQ
Sequence of Clustered mitochondria protein homolog (Homo sapiens) (O75153 whole entry): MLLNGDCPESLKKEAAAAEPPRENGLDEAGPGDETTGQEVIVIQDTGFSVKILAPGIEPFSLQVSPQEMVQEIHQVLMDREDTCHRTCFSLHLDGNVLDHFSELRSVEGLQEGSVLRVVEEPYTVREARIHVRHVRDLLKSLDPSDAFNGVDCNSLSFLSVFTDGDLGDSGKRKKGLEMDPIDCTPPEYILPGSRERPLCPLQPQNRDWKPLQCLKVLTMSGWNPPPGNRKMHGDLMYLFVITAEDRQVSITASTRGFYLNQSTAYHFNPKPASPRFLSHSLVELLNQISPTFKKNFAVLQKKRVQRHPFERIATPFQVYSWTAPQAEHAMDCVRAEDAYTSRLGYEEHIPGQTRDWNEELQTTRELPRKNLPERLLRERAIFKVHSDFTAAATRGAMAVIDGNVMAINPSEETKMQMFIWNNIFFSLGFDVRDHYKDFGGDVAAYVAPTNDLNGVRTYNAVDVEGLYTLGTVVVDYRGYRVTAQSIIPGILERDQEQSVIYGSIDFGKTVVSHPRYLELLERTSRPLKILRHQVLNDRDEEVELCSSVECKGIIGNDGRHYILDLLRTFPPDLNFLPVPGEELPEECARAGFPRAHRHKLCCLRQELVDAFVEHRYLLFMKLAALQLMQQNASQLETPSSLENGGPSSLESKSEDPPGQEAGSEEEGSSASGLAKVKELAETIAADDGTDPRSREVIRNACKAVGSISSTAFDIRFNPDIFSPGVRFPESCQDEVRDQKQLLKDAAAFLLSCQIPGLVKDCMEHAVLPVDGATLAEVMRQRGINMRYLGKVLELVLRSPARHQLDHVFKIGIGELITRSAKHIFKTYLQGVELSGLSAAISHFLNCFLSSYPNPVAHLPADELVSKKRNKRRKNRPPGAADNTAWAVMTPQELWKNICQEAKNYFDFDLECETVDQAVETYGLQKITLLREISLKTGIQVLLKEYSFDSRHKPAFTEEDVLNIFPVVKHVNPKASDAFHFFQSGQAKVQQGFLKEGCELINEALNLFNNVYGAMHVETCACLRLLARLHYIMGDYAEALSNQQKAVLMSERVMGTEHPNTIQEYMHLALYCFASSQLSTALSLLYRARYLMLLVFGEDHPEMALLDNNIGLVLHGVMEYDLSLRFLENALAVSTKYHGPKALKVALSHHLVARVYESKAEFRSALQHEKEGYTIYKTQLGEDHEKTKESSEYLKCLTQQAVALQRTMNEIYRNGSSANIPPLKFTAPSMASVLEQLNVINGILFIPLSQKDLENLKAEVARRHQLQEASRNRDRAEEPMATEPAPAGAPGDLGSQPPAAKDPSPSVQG
Sequence of Carbonyl reductase [NADPH] 1 (Homo sapiens) (P16152 whole entry): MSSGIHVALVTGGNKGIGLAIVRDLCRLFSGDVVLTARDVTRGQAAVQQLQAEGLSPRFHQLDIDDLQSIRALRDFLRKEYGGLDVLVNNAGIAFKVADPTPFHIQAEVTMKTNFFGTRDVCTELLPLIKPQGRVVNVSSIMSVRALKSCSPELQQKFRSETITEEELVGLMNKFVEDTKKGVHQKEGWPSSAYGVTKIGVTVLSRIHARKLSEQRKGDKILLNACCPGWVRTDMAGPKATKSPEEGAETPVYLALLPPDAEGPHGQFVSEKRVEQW
Sequence of Fructose-2,6-bisphosphatase TIGAR (Homo sapiens) (Q9NQ88 whole entry): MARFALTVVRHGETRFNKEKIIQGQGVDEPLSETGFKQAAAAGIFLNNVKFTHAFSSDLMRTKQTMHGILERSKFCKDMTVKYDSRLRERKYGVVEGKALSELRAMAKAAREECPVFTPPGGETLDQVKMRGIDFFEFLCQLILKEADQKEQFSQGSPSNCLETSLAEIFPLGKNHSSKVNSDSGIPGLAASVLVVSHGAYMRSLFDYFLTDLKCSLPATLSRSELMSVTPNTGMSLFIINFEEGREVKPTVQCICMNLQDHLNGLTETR
Sequence of ADP-ribosylation factor-like protein 2 (Homo sapiens) (P36404 whole entry): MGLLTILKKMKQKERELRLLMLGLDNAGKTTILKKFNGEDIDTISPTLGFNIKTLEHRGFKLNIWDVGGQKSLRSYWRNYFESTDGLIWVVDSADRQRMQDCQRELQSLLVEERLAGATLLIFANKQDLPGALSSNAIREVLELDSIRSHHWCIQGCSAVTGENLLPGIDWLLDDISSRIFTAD
Sequence of LIM domain kinase 1 (Homo sapiens) (P53667 whole entry, looked up, the tested form may be a part): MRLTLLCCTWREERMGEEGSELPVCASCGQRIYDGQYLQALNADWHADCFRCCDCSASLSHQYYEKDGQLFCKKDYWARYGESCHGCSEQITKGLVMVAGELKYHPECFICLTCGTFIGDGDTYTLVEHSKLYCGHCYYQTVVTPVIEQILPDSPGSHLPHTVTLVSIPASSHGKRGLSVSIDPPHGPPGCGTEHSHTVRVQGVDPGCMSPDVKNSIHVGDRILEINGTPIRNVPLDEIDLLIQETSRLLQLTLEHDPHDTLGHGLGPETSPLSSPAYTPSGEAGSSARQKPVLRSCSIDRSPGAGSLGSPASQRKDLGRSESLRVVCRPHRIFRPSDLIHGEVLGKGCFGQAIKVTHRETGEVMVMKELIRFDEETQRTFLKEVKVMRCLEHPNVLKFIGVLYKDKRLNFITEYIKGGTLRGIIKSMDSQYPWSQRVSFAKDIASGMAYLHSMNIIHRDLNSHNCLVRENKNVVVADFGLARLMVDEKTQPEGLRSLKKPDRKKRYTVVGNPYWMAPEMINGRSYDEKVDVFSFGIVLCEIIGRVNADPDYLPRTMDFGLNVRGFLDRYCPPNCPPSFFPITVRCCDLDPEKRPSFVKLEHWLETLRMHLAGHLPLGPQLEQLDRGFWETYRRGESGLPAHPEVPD
Sequence of Lysophosphatidylcholine acyltransferase 1 (Homo sapiens) (Q8NF37 whole entry): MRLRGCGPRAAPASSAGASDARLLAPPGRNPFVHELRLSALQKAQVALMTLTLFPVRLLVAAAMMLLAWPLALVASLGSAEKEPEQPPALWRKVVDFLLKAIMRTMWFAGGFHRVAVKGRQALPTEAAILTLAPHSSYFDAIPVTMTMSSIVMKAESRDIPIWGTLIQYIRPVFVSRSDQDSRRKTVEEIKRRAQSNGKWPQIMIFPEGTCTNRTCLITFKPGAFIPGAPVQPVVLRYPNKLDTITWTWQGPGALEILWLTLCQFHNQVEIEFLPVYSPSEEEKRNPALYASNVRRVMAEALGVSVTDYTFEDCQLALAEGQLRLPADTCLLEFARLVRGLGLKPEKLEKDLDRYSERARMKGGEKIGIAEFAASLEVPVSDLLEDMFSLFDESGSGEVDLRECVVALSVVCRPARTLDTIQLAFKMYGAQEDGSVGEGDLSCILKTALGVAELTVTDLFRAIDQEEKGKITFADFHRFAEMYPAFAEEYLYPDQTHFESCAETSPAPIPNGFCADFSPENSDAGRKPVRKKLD
Sequence of Phosphoglycerate kinase 1 (Homo sapiens) (P00558 whole entry): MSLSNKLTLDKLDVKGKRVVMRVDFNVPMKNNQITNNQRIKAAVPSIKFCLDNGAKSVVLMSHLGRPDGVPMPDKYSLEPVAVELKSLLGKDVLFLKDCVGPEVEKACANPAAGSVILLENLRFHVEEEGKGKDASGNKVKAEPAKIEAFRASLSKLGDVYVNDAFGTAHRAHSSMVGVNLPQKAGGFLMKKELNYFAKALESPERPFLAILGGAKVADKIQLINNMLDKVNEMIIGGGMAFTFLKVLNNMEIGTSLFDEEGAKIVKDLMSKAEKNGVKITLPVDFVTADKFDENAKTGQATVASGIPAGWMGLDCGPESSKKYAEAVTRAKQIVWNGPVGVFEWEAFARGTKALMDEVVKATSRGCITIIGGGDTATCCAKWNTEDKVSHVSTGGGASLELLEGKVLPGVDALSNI
Sequence of YTH domain-containing family protein 2 (Homo sapiens) (Q9Y5A9 whole entry, the tested form may be a part): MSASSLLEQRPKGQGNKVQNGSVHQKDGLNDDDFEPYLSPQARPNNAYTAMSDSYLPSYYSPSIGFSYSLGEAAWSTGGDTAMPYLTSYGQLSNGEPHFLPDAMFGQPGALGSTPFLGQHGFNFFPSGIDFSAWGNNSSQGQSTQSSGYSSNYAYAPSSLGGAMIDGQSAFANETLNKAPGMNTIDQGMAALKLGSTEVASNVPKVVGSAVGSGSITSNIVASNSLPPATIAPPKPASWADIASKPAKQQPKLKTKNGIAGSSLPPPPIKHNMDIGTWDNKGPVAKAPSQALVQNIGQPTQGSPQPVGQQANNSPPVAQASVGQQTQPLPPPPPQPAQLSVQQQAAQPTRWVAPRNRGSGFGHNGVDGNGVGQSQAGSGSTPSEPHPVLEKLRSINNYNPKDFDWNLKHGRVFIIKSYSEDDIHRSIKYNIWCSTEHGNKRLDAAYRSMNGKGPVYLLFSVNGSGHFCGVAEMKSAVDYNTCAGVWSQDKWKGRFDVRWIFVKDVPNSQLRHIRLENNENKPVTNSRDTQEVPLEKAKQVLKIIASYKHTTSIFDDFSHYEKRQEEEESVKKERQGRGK

- Activity [1]: Active
- Activity [2]: Active
- Activity [3]: Active
- Activity [4]: Active
- Activity [5]: Active
- Activity [6]: Active
- Activity [7]: Active
- Activity [8]: Active
- Activity [9]: Active
- Activity [10]: Active
- Activity [11]: Active
- Activity [12]: Active
- Activity [13]: Active
- Activity [14]: Active
- Activity [15]: Active
- Activity [16]: Active
- Activity [17]: Active
- Activity [18]: Active
- Activity (Plastin-2 (Homo sapiens)): Active
- Activity [19]: Active
SMILES: C=CC(=O)Nc1ccccc1Nc1nc(Nc2ccc(N3CCN(CCOCCOCCOCCNC(=O)CCCC[C@@H]4SC[C@@H]5NC(=O)N[C@@H]54)CC3)cc2)ncc1Cl
- Activity (NCI-H23): Active
